Reference: ChEMBL document CHEMBL4480411, “Discovery of Second Generation RORγ Inhibitors Composed of an Azole Scaffold” (J Med Chem, 2019)

Columns and labels:
[1] = target: T1, Nuclear receptor ROR-gamma (Homo sapiens, UniProt P51449); experiment: Inhibition of human GAL4-fused RORgamma LBD transcriptional activity expressed in CHOK1 cells after 2 days by luciferase reporter gene assay; format: cell-based
T1 sequence (P51449 whole entry): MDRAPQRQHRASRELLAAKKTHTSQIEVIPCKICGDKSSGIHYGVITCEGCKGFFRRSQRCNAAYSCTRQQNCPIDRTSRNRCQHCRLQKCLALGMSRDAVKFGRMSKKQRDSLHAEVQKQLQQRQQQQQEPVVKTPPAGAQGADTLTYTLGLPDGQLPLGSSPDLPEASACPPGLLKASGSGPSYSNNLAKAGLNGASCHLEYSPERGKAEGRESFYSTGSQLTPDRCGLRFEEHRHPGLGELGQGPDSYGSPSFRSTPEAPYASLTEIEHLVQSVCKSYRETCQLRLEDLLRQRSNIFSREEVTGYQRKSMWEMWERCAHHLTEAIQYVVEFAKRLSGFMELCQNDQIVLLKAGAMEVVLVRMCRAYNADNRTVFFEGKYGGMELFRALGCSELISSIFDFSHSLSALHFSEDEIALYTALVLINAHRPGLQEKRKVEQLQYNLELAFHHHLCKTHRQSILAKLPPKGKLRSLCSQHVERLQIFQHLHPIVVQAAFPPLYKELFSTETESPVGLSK

[2] = Stability in human liver microsomes assessed as compound remaining after 60 mins; format: ADME, Microsome; settings: read-out: Stability
Method in brief: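 Human liver microsomes incubated with compound for 60 minutes; value reported as % of compound remaining.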

[3] = Lipophilicity, log D of the compound; format: physicochemical; settings: octanol/water
[4] = Apparent permeability in human Caco2 cells; format: ADME, cell-based; settings: Caco-2

Structure (SMILES)	EC50 [1]	remaining at 1 h [2]	logD [3]	Papp [4]
Cc1ccc(NC(=O)C[C@H](CCC(=O)[O-])c2noc(-c3ncc(CC(C)C)s3)c2C2CC2)c(Cl)c1.[Na+]	120 nM	82%	4	28 ×10⁻⁶ cm/s
Cc1ccc(NC(=O)C[C@H](CCC(=O)[O-])c2noc(-c3csc(CC(C)C)n3)c2C2CC2)c(Cl)c1.[Na+]	3800 nM	82%	3.8	34 ×10⁻⁶ cm/s
Cc1ccc(NC(=O)C[C@H](CCC(=O)O)c2noc(-c3cc(C(F)(F)C(C)(C)C)on3)c2C2CC2)c(Cl)c1	6 nM	77%	4.3	–
CC(C)(C)C(F)(F)c1cc(-c2onc([C@@H](CCC(=O)O)CC(=O)Nc3ccc(F)cc3Cl)c2C2CC2)no1	6 nM	90%	4	–
CNC(=O)CCC(CC(=O)Nc1ccc(C)cc1C)c1nnc(CCCC(C)C)n1C1CC1 (racemic)	6400 nM	65%	3.5	1.5 ×10⁻⁶ cm/s
CC(C)(C)C(F)(F)c1cc(-c2onc([C@@H](CCC(=O)O)CC(=O)Nc3ccc(Cl)cc3F)c2C2CC2)no1	7 nM	107%	4.2	–
Cc1ccc(NC(=O)CC(CCN(C)C)c2nnc(CCCC(C)C)n2C2CC2)c(C)c1 (racemic)	19000 nM	85%	3.3	0.8 ×10⁻⁶ cm/s
Cc1ccc(NC(=O)CC(CCN)c2nnc(CCCC(C)C)n2C2CC2)c(C)c1 (racemic)	> 20000 nM	88%	3.1	0.2 ×10⁻⁶ cm/s
Cc1ccc(NC(=O)C[C@H](CCC(=O)O)c2noc(-c3cc(CCC(C)C)on3)c2C2CC2)c(Cl)c1	8 nM	79%	4.3	–
Cc1ccc(NC(=O)C[C@H](CCC(=O)O)c2noc(-c3cc(C(F)(F)C(C)C)on3)c2C2CC2)c(Cl)c1	7 nM	74%	4	–
Cc1ccc(NC(=O)C[C@H](CCC(=O)[O-])c2noc(-c3cc(CC(C)C)no3)c2C2CC2)c(Cl)c1.[Na+]	12 nM	54%	3.8	28 ×10⁻⁶ cm/s
Cc1ccc(NC(=O)CC(CCC(N)=O)c2nnc(CCCC(C)C)n2C2CC2)c(C)c1 (racemic)	16000 nM	44%	3.4	0.8 ×10⁻⁶ cm/s
Cc1ccc(NC(=O)CC(CCC(=O)O)c2nnc(CCCC(C)C)n2C2CC2)c(C)c1 (racemic)	> 20000 nM	91%	2.9	0.2 ×10⁻⁶ cm/s
Cc1ccc(NC(=O)C[C@H](CCC(=O)O)c2noc(-c3cc(C(F)(F)CC(C)C)on3)c2C2CC2)c(Cl)c1	8 nM	78%	4.4	–
Cc1ccc(NC(=O)CC(CCO)c2nnc(CCCC(C)C)n2C2CC2)c(C)c1 (racemic)	440 nM	21%	3.5	11 ×10⁻⁶ cm/s
Cc1ccc(NC(=O)CC(CCC(=O)N(C)C)c2nnc(CCCC(C)C)n2C2CC2)c(C)c1 (racemic)	2700 nM	45%	3.8	7 ×10⁻⁶ cm/s
Cc1ccc(NC(=O)C[C@H](CCC(=O)[O-])c2noc(-c3nnc(CC(C)C)s3)c2C2CC2)c(Cl)c1.[Na+]	56 nM	78%	3.4	10 ×10⁻⁶ cm/s
Cc1ccc(NC(=O)C[C@H](CCC(=O)[O-])c2noc(-c3cc(CC(C)C)on3)c2C2CC2)c(Cl)c1.[Na+]	14 nM	74%	3.9	36 ×10⁻⁶ cm/s
CCN(c1ccc(C(O)(C(F)(F)F)C(F)(F)F)cc1)S(=O)(=O)c1ccc([N+](=O)[O-])cc1	190 nM	–	–	–
CC(=O)N1C[C@H](C(=O)Nc2ccc(C)cc2C)[C@@H](c2nnc([C@H]3C[C@@H](CC(C)C)C3)n2C2CC2)C1	–	61%	4.3	20 ×10⁻⁶ cm/s
Cc1ccc(NC(=O)C[C@H](CCC(=O)[O-])c2noc(-c3noc(CC(C)C)n3)c2C2CC2)c(Cl)c1.[Na+]	62 nM	90%	3.6	25 ×10⁻⁶ cm/s
Cc1ccc(NC(=O)C[C@H](CCC(=O)[O-])c2noc(-c3cnc(CC(C)C)s3)c2C2CC2)c(Cl)c1.[Na+]	17 nM	54%	3.8	34 ×10⁻⁶ cm/s
Cc1ccc(NC(=O)CCc2nnc(CCCC(C)C)n2C2CC2)c(C)c1	–	27%	3.9	36 ×10⁻⁶ cm/s
CC(=O)NCCC(CC(=O)Nc1ccc(C)cc1C)c1nnc(CCCC(C)C)n1C1CC1 (racemic)	11000 nM	39%	3.5	1.3 ×10⁻⁶ cm/s
Cc1ccc(NC(=O)C[C@H](CCC(=O)[O-])c2noc(-c3ncc(CC(C)C)o3)c2C2CC2)c(Cl)c1.[Na+]	660 nM	75%	3.7	32 ×10⁻⁶ cm/s
Cc1ccc(NC(=O)C[C@H](CCC(=O)O)c2noc(-c3ccc(CC(C)C)cc3)c2C2CC2)c(Cl)c1	44 nM	80%	4.8	16 ×10⁻⁶ cm/s
Cc1ccc(NC(=O)C[C@H](CCC(=O)O)c2noc(-c3cc(CC(C)(C)C)on3)c2C2CC2)c(Cl)c1	7 nM	84%	4.2	–
